From ChEMBL document CHEMBL1146598, “Synthesis and structure-activity relationship of mannose-based peptidomimetics selectively blocking integrin alpha4beta7 binding to mucosal addressin cell adhesion molecule-1” (J Med Chem, 2003)

How the values were obtained:
[1] = target: Integrin alpha-4/beta-1 (Homo sapiens) (UniProt P05556+P13612); assay: In vitro inhibition of Jurkat cell (alpha4-beta1) cell adhesion to vascular cell adhesion molecule-1.; assay type: functional, cell-based
Method in brief: (§1)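 Jurkat cells (α4β1+, α4β7−) are Hoechst H33342-labelled (6 µg/mL), then preincubated with compound 10 min at 37 °C at 8 × 10^5 cells/mL. Adhesion runs 30 min at 37 °C to VCAM-IgG (293T transfectant supernatant) captured on donkey anti-human IgG, in RPMI/1% BSA/1 mM Ca2+, Mg2+. Unbound cells are spun off inverted (50 g, 10 min); adhesion is read by fluorescence; IC50 from curves.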

[2] = In vitro inhibition of 38-beta7 (alpha4-beta7) cell adhesion to mucosal addressin cell adhesion molecule-1.; assay type: functional
Method in brief: (§2)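 38C13β7 lymphoma cells (α4β7+) labelled with H33342 dye (6 µg/mL), 8 × 10^5 cells/mL in adhesion buffer (Click's RPMI, 1% BSA, 1.0 mM Ca2+/Mg2+). Cells are preincubated with compound 10 min at 37 °C, then adhere 30 min at 37 °C to plates carrying anti-human-IgG-captured MAdCAM-1-IgG from 293T supernatant. Nonadherent cells are removed by inverse centrifugation (50 g, 10 min); readout is fluorimetry; IC50 from curves.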

[3] = target: T1, Integrin beta-7 (Homo sapiens, UniProt P13612+P26010); assay: Inhibition of alpha4-beta7 interaction to mucosal addressin cell adhesion molecule-1 (MAdCAM-1) was determined; assay type: functional; method in brief: as §2
T1 sequence (P26010 whole entry): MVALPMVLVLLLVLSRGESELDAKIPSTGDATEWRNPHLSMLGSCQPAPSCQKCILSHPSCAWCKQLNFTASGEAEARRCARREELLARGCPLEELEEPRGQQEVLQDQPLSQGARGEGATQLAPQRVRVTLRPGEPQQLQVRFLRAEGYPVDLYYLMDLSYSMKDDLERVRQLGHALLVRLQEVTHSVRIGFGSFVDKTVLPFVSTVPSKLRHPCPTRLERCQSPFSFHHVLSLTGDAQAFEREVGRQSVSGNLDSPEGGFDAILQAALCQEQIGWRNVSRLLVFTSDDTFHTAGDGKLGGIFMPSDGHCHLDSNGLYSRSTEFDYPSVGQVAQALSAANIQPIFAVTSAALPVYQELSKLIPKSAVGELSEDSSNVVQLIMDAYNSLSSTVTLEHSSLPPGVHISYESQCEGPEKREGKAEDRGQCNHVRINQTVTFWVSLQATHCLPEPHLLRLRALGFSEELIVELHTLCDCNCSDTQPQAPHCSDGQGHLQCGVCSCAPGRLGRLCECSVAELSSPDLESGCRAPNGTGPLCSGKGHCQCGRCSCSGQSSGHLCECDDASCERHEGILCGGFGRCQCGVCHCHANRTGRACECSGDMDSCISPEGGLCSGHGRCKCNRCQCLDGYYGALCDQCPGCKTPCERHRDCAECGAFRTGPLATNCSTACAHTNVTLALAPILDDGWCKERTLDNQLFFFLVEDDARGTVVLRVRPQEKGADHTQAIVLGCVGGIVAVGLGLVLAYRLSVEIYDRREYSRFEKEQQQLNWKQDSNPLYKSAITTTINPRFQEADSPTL

[4] = target: Integrin beta-1 (Homo sapiens, UniProt P05556); assay: Inhibition of alpha4-beta1 interaction to vascular cell adhesion molecule-1 (VCAM-1) was determined; assay type: functional; method in brief: as §1
Chain of Integrin beta-1 (P05556 whole entry): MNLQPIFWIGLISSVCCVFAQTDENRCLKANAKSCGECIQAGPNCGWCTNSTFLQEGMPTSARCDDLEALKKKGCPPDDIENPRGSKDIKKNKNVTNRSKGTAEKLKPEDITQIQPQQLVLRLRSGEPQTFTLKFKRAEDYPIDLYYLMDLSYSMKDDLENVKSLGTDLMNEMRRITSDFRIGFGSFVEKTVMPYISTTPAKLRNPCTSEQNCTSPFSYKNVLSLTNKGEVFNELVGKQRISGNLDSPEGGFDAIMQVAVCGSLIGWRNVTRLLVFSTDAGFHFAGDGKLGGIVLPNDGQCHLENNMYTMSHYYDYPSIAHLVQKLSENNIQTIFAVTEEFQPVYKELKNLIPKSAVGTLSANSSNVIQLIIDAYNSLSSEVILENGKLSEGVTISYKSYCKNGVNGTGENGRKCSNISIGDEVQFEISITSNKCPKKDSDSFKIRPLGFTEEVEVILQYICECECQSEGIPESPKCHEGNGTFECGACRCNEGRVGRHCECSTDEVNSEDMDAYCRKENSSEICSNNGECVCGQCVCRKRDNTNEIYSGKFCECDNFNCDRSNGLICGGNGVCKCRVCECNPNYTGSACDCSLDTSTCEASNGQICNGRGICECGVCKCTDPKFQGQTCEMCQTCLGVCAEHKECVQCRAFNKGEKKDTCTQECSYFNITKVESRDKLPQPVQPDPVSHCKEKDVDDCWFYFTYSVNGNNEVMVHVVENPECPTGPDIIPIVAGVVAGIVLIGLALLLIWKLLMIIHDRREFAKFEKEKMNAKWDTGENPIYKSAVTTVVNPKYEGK

Row | Adhesion [1] [%] | IC50 [3] [µM] | IC50 [4] [µM] | SMILES | Adhesion [2] [%]
1 | 81 |  |  | CO[C@@]12O[C@H]3[C@H](O[C@@]1(OC)c1ccccc1-c1ccccc12)[C@@H](COCC(C)C)OC(OCC(=O)O)[C@H]3OCCO (stereo not given in full) | 76
2 |  | 420 |  | CO[C@]12CCCC[C@@]1(OC)OC1[C@H](COCC(C)C)O[C@@H](OCC(=O)O)[C@H](OCc3ccccc3)[C@H]1O2 (stereo in doubt; form 2) [listing 1 of 2 here] | 15
3 | 100 |  |  | COC1C(COCC(C)C)O[C@@H](OCC(=O)O)[C@H](OCCO)[C@H]1OC (stereo not given in full) | 100
4 | 77 |  |  | CO[C@]12CCCC[C@@]1(OC)OC1[C@H](COCC(C)C)O[C@@H](OCC(=O)O)[C@H](OCc3ccccc3)[C@H]1O2 (stereo in doubt; form 2) [listing 2 of 2 here] | 
5 |  |  | 1440 | CC[C@H](C)[C@@H]1NC(=O)[C@H](CCC(N)=O)NC(=O)[C@@H](N)CSSC[C@@H](C(=O)O)NC(=O)[C@@H]2CCCN2C(=O)[C@H](CO)NC(=O)[C@H](CC(=O)O)NC1=O | 
6 | 82 |  |  | CO[C@@]12O[C@@H]3[C@H](OCCO)[C@H](OCC(=O)O)O[C@H](COCC(C)C)[C@H]3O[C@@]1(OC)c1ccccc1-c1ccccc12 | 80
7 | 100 |  |  | COC12CCCC[C@]1(OC)O[C@H]1C(O2)C(COC(C)C)O[C@@H](OCC(=O)O)[C@@H]1OCc1ccccc1 (stereo in doubt; form 2) [listing 2 of 2 here] | 
8 | 10 | 280 |  | CC(C)C[C@H](NC(=O)c1cc2ccccc2cn1)C(=O)N[C@@H](CC(=O)O)C(=O)N[C@H](C(N)=O)[C@@H](C)O | 10
9 | 100 |  |  | COC1C(CC(C)C)O[C@@H](OCC(=O)O)C(OCc2ccccc2)[C@H]1OC (stereo not given in full) | 100
10 | 100 |  |  | COC1C(COCC(C)C)O[C@@H](OCC(=O)O)[C@H](OCc2ccccc2)[C@H]1OC (stereo not given in full) | 100
11 | 92 |  |  | COC1C(COC(C)C)O[C@@H](OCC(=O)O)[C@H](OCc2ccccc2)[C@H]1OC (stereo not given in full) | 100

Second part, the molecule before the results:

Row | SMILES | Adhesion [1] [%] | IC50 [3] [µM] | IC50 [4] [µM] | Adhesion [2] [%]
12 | COC1C(COC(C)C)O[C@@H](OCC(=O)O)C(OCCO)[C@H]1OC (stereo not given in full) | 100 |  |  | 100
13 | COC12CCCC[C@]1(OC)O[C@H]1C(O2)C(COC(C)C)O[C@@H](OCC(=O)O)[C@@H]1OCc1ccccc1 (stereo in doubt; form 2) [listing 1 of 2 here] |  |  |  | 76
14 | CO[C@]12CCCC[C@@]1(OC)OC1[C@H](COCC(C)C)O[C@@H](OCC(=O)O)[C@H](OCc3ccccc3)[C@H]1O2 (stereo in doubt; form 1) [listing 1 of 2 here] |  |  |  | 90
15 | COC1C(COCC(C)C)O[C@@H](OCC(=O)O)C(OCc2ccccc2)[C@H]1OC (stereo not given in full) | 86 |  |  | 100
16 | COC1C(CCC(C)C)O[C@@H](OCC(=O)O)C(OCc2ccccc2)[C@H]1OC (stereo not given in full) | 100 |  |  | 100
17 | COC1C(CCC(C)C)O[C@@H](OCC(=O)O)[C@H](OCc2ccccc2)[C@H]1OC (stereo not given in full) | 97 |  |  | 100
18 | COC1C(COC(C)C)O[C@@H](OCC(=O)O)[C@H](OCCO)[C@H]1OC (stereo not given in full) | 98 |  |  | 100
19 | CC[C@H](C)[C@@H]1NC(=O)[C@@H](CCC(N)=O)NC(=O)[C@H](N)CSSC[C@H](C(=O)O)NC(=O)[C@H]2CCCN2C(=O)[C@H](CO)NC(=O)[C@@H](CC(=O)O)NC1=O | 52 |  |  | 
20 | COC1C(CC(C)C)O[C@@H](OCC(=O)O)[C@H](OCc2ccccc2)[C@H]1OC (stereo not given in full) | 100 |  |  | 100
21 | CO[C@]12CCCC[C@@]1(OC)OC1[C@H](COCC(C)C)O[C@@H](OCC(=O)O)[C@H](OCc3ccccc3)[C@H]1O2 (stereo in doubt; form 1) [listing 2 of 2 here] | 89 |  |  | 
22 | COC12CCCC[C@]1(OC)O[C@H]1C(O2)C(COC(C)C)O[C@@H](OCC(=O)O)[C@@H]1OCc1ccccc1 (stereo in doubt; form 1) [listing 1 of 2 here] | 100 |  |  | 
23 | COC12CCCC[C@]1(OC)O[C@H]1C(O2)C(COC(C)C)O[C@@H](OCC(=O)O)[C@@H]1OCc1ccccc1 (stereo in doubt; form 1) [listing 2 of 2 here] |  |  |  | 100
24 | COC1C(COC(C)C)O[C@@H](OCC(=O)O)C(OCc2ccccc2)[C@H]1OC (stereo not given in full) | 86 |  |  | 100
